Test results: ChEMBL document CHEMBL4811218, “Discovery and optimization of withangulatin A derivatives as novel glutaminase 1 inhibitors for the treatment of triple-negative breast cancer” (Eur J Med Chem, 2021)

Experiments:
MDA-MB-231 [1] = assay: Antiproliferative activity against human MDA-MB-231 cells after 24 hrs by MTT assay; type: functional, cell-based; conditions: MDA-MB-231, 24 h
[2] = target: T1, Glutaminase kidney isoform, mitochondrial (Homo sapiens) (UniProt O94925); assay: Inhibition of human GLS1 at 10 uM relative to control
T1 sequence (whole entry): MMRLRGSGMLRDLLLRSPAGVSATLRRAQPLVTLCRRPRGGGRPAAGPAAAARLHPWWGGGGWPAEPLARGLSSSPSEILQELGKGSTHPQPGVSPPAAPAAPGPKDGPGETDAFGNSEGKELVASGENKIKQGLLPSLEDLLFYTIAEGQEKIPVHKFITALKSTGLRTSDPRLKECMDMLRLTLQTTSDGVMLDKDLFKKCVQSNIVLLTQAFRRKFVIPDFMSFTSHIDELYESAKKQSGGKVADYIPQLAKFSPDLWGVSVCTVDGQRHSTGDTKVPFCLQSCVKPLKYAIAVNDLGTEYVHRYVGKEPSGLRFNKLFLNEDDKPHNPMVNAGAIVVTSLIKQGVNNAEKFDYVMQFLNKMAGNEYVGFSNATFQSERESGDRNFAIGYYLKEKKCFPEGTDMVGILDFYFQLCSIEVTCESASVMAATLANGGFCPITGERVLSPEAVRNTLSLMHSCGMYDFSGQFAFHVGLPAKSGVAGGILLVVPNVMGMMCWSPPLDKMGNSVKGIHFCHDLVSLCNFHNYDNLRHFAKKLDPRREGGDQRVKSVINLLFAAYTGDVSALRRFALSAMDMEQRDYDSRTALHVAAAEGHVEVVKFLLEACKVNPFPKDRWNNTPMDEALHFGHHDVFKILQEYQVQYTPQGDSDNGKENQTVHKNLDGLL
In short: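 Human GLS1 hydrolase activity measured with a commercial GLS1 inhibitor screening kit, following the manufacturer's protocol. Single-point screening was run at 10 μM.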

MDA-MB-231 [3] = assay: Antiproliferative activity against human MDA-MB-231 cells after 24 hrs by MTT assay relative to control; type: functional
In short: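 MDA-MB-231 cells kept in DMEM with 10% FBS at 37°C, 5% CO2. Seeded at 5×10^3 cells/well and left 24 h, then exposed to compounds at 0.078-10 µM for 24 h. 0.1% DMSO served as the vehicle control. MTT added for 4 h, formazan dissolved in DMSO, absorbance read at 570 nm. IC50 derived. Each run in triplicate, repeated at least three times.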

Row | SMILES | IC50 (MDA-MB-231 [1]) [nM] | inhibition [2] [%] | inhibition (INH) (MDA-MB-231 [3]) [%]
1 | CC(=O)O[C@H]1C=C([C@H](C)[C@H]2CC(C)=C(C)C(=O)O2)[C@@]2(C)CC[C@H]3[C@@H](C[C@H]4O[C@]45[C@@H](OC(=O)CCC(=O)O)C=CC(=O)[C@]35C)[C@@]12O | > 50000 | < 50 | –
2 | COc1ccc(NC(=O)CCC(=O)O[C@H]2C(Nc3ccc(OC)cc3)CC(=O)[C@]3(C)[C@H]4CC[C@]5(C)C([C@H](C)[C@H]6CC(C)=C(C)C(=O)O6)=C[C@H](OC(C)=O)[C@]5(O)[C@@H]4C[C@H]4O[C@@]423)cc1 (stereo partly specified) | > 50000 | < 50 | 0
3 | CC(=O)O[C@H]1C=C([C@H](C)[C@H]2CC(C)=C(C)C(=O)O2)[C@@]2(C)CC[C@H]3[C@@H](C[C@H]4O[C@]45[C@@H](OC(=O)/C=C/C(=O)Nc4ccc(N6CCOCC6)c(F)c4)C=CC(=O)[C@]35C)[C@@]12O | 1380 | 52.4 | 90.8
4 | CC(=O)O[C@H]1C=C([C@H](C)[C@H]2CC(C)=C(C)C(=O)O2)[C@@]2(C)CC[C@H]3[C@@H](C[C@H]4O[C@]45[C@@H](OC(=O)CCC(=O)Nc4nccs4)C=CC(=O)[C@]35C)[C@@]12O | 2060 | < 50 | 79.6
5 | CC(=O)O[C@H]1C=C([C@H](C)[C@H]2CC(C)=C(C)C(=O)O2)[C@@]2(C)CC[C@H]3[C@@H](C[C@H]4O[C@]45[C@@H](OC(=O)/C=C/C(=O)Nc4ccc(F)cc4)C=CC(=O)[C@]35C)[C@@]12O | 1320 | < 50 | 88.9
6 | COc1ccc(NC(=O)CCCC(=O)O[C@H]2C=CC(=O)[C@]3(C)[C@H]4CC[C@]5(C)C([C@H](C)[C@H]6CC(C)=C(C)C(=O)O6)=C[C@H](OC(C)=O)[C@]5(O)[C@@H]4C[C@H]4O[C@]243)cc1 | 440 | 56.3 | 92.9
7 | CC(=O)O[C@H]1C=C([C@H](C)[C@H]2CC(C)=C(C)C(=O)O2)[C@@]2(C)CC[C@H]3[C@@H](C[C@H]4O[C@]45[C@@H](OC(=O)CCCC(=O)Nc4nc6ccccc6s4)C=CC(=O)[C@]35C)[C@@]12O | 670 | < 50 | 94.1
8 | CC(=O)O[C@H]1C=C([C@H](C)[C@H]2CC(C)=C(C)C(=O)O2)[C@@]2(C)CC[C@H]3[C@@H](C[C@H]4O[C@]45[C@@H](OC(=O)CCCC(=O)O)C=CC(=O)[C@]35C)[C@@]12O | > 50000 | < 50 | –
9 | COc1ccc(NC(=O)/C=C/C(=O)O[C@H]2C=CC(=O)[C@]3(C)[C@H]4CC[C@]5(C)C([C@H](C)[C@H]6CC(C)=C(C)C(=O)O6)=C[C@H](OC(C)=O)[C@]5(O)[C@@H]4C[C@H]4O[C@]243)cc1 | 790 | 51.6 | 94.1
10 | CC(=O)O[C@H]1C=C([C@H](C)[C@H]2CC(C)=C(C)C(=O)O2)[C@@]2(C)CC[C@H]3[C@@H](C[C@H]4O[C@]45[C@@H](OC(=O)CCC(=O)Nc4ccc(N(C)C)cc4)C=CC(=O)[C@]35C)[C@@]12O | 1620 | < 50 | 83.3
11 | CC(=O)O[C@H]1C=C([C@H](C)[C@H]2CC(C)=C(C)C(=O)O2)[C@@]2(C)CC[C@H]3[C@@H](C[C@H]4O[C@]45[C@@H](OC(=O)CCC(=O)Nc4ccc(F)cc4)C=CC(=O)[C@]35C)[C@@]12O | 1870 | < 50 | 80.4
12 | CC(=O)O[C@H]1C=C([C@H](C)[C@H]2CC(C)=C(C)C(=O)O2)[C@@]2(C)CC[C@H]3[C@@H](C[C@H]4O[C@]45[C@@H](OC(=O)/C=C/C(=O)Nc4nccs4)C=CC(=O)[C@]35C)[C@@]12O | 1830 | < 50 | 88.4
13 | COc1ccc(NC(=O)/C=C/C(=O)O[C@H]2C(Nc3ccc(OC)cc3)CC(=O)[C@]3(C)[C@H]4CC[C@]5(C)C([C@H](C)[C@H]6CC(C)=C(C)C(=O)O6)=C[C@H](OC(C)=O)[C@]5(O)[C@@H]4C[C@H]4O[C@@]423)cc1 (stereo partly specified) | > 50000 | < 50 | 0
14 | COc1ccc(NC(=O)CCCC(=O)O[C@H]2C(Nc3ccc(OC)cc3)CC(=O)[C@]3(C)[C@H]4CC[C@]5(C)C([C@H](C)[C@H]6CC(C)=C(C)C(=O)O6)=C[C@H](OC(C)=O)[C@]5(O)[C@@H]4C[C@H]4O[C@@]423)cc1 (stereo partly specified) | > 50000 | < 50 | 0
15 | CC(=O)O[C@H]1C=C([C@H](C)[C@H]2CC(C)=C(C)C(=O)O2)[C@@]2(C)CC[C@H]3[C@@H](C[C@H]4O[C@]45[C@@H](OC(=O)CCC(=O)Nc4nncs4)C=CC(=O)[C@]35C)[C@@]12O | 8070 | < 50 | 77.5
16 | O=C(Cc1ccccc1)Nc1nnc(CCSCCc2nnc(NC(=O)Cc3ccccc3)s2)s1 | 9080 | – | 68.5
17 | CC(=O)O[C@H]1C=C([C@H](C)[C@H]2CC(C)=C(C)C(=O)O2)[C@@]2(C)CC[C@H]3[C@@H](C[C@H]4O[C@]45[C@@H](OC(=O)CCC(=O)Nc4nc6ccccc6s4)C=CC(=O)[C@]35C)[C@@]12O | 3500 | < 50 | 79.5
18 | COc1ccc(NC(=O)CCC(=O)O[C@H]2C=CC(=O)[C@]3(C)[C@H]4CC[C@]5(C)C([C@H](C)[C@H]6CC(C)=C(C)C(=O)O6)=C[C@H](OC(C)=O)[C@]5(O)[C@@H]4C[C@H]4O[C@]243)cc1 | 1020 | < 50 | 82.9
19 | CC(=O)O[C@H]1C=C([C@H](C)[C@H]2CC(C)=C(C)C(=O)O2)[C@@]2(C)CC[C@H]3[C@@H](C[C@H]4O[C@]45[C@@H](OC(=O)CCCC(=O)Nc4ccc(F)cc4)C=CC(=O)[C@]35C)[C@@]12O | 490 | < 50 | 95.4
20 | CC(=O)O[C@H]1C=C([C@H](C)[C@H]2CC(C)=C(C)C(=O)O2)[C@@]2(C)CC[C@H]3[C@@H](C[C@H]4O[C@]45[C@@H](OC(=O)CCCC(=O)Nc4ccc(N(C)C)cc4)C=CC(=O)[C@]35C)[C@@]12O | 1070 | 51.8 | 92.6
21 | CC(=O)O[C@H]1C=C([C@H](C)[C@H]2CC(C)=C(C)C(=O)O2)[C@@]2(C)CC[C@H]3[C@@H](C[C@H]4O[C@]45[C@@H](OC(=O)CCC(=O)Nc4ccc(N6CCOCC6)c(F)c4)C=CC(=O)[C@]35C)[C@@]12O | 1660 | 53.5 | 80.9
22 | CC(=O)O[C@H]1C=C([C@H](C)[C@H]2CC(C)=C(C)C(=O)O2)[C@@]2(C)CC[C@H]3[C@@H](C[C@H]4O[C@]45[C@@H](OC(=O)CCCC(=O)Nc4ccc(N6CCOCC6)c(F)c4)C(Nc4ccc(N6CCOCC6)c(F)c4)CC(=O)[C@]35C)[C@@]12O (stereo partly specified) | > 50000 | < 50 | 0
23 | CC(=O)O[C@H]1C=C([C@H](C)[C@H]2CC(C)=C(C)C(=O)O2)[C@@]2(C)CC[C@H]3[C@@H](C[C@H]4O[C@]45[C@@H](OC(=O)/C=C/C(=O)Nc4nc6ccccc6s4)C=CC(=O)[C@]35C)[C@@]12O | > 50000 | < 50 | 0
24 | CC(=O)O[C@H]1C=C([C@H](C)[C@H]2CC(C)=C(C)C(=O)O2)[C@@]2(C)CC[C@H]3[C@@H](C[C@H]4O[C@]45[C@@H](OC(=O)/C=C/C(=O)O)C=CC(=O)[C@]35C)[C@@]12O | > 50000 | < 50 | –
25 | CC(=O)O[C@H]1C=C([C@H](C)[C@H]2CC(C)=C(C)C(=O)O2)[C@@]2(C)CC[C@H]3[C@@H](C[C@H]4O[C@]45[C@@H](OC(=O)CCCC(=O)Nc4nccs4)C=CC(=O)[C@]35C)[C@@]12O | 1000 | < 50 | 84.8
